# Measurements of several laboratories.
# Protocols differ between the studies behind these lines.
# Target: Vascular endothelial growth factor receptor 3 (FLT4, Homo sapiens, UniProt P35916)
Compound,test,conditions,endpoint,value
O=C(O)[C@H]1[C@H](Cn2nnc3ccccc3c2=O)CC[C@@H]1C(=O)c1ccc(OCCC2CCOCC2)cc1,"cell-free assay, competition with immobilised ligand",1 µM,remaining binding,81%
CCN(CC)c1ccc(C2=NNC(=O)CC2C)cc1[N+](=O)[O-] (centres unmarked),"enzyme activity, inhibitor",10 µM,remaining activity,111%
N#CC1(c2ccccn2)CCN(Cc2cc(C(=O)N3CCCC3)c(=O)n3ccccc23)CC1,"cell-free assay, competition with immobilised ligand",1 µM,remaining binding,86%
Clc1ccc(Nc2nnc(Cc3ccncc3)c3ccccc23)cc1,cell-free assay,0.5 µM,remaining signal,62.8%
COc1cc(Cl)c(C(=O)N[C@@H](CN[C@H]2CC[C@@H](N)CC2)Cc2ccc(C#N)cc2)cc1-c1ccc(CN[C@H](C)c2ccc(C)cc2)o1,"enzyme activity, inhibitor",1 µM,remaining activity,93%
Cc1cc(NC(=O)c2cccc3cc(-c4cccc5[nH]nc(N)c45)ccc23)ccc1F,"enzyme activity, inhibitor",0.1 µM,activity vs control,1%
CCOc1cc(-c2nncn2C)ccc1Nc1ncc2cc(C)nc(NCC(C)(C)C)c2n1,"enzyme activity, inhibitor, FRET",1 µM,inhibition,23%
CNC(=O)c1cc(Oc2ccc(NC(=O)Nc3ccc(Cl)c(C(F)(F)F)c3)cc2)ccn1,cell-free assay,0.5 µM,remaining signal,43%
CC(C)(O)c1cncc(-c2nc3ccc(F)cc3n2C2CC2)c1,"cell-free assay, competition with immobilised ligand",1 µM,remaining binding,100%
Cc1sc(C(=O)NC2COC2)cc1-n1cc(NC(=O)Nc2c(F)cccc2Cl)cn1,"enzyme activity, inhibitor",10 µM,remaining activity,79.2%
COc1cc2nccc(Oc3ccc(NC(=O)c4c5n(n(-c6ccc(F)cc6)c4=O)CCCC5)cc3)c2cc1OC,"enzyme activity, inhibitor",0.1 µM,inhibition,47%
Cc1ccc(C(=O)Nc2ccc(CN3CCN(C)CC3)c(C(F)(F)F)c2)cc1C#Cc1cnc2cccnn12,cell-free assay,23.5 nM,remaining signal,35%
O=C(Nc1cccnn1)N1CCC(=Cc2cccc(Oc3ccc(C(F)(F)F)cn3)c2)CC1,"cell-free assay, competition with immobilised ligand",1 µM,remaining binding,80%
O=C(Nc1cnn(-c2csc(C(=O)NC3COC3)c2)c1)Nc1c(F)cccc1Cl,"enzyme activity, inhibitor",5 µM,remaining activity,86.2%
N#CCCc1ccc2c(c1)-c1[nH]c3ccc([N+](=O)[O-])cc3c1CC(=O)N2,cell-free assay,0.5 µM,remaining signal,66.5%
C[C@@H]1CN(c2cc(-c3n[nH]c4ccc(OC5(C)CC5)cc34)ncn2)C[C@H](C)O1,"cell-free assay, competition with immobilised ligand",0.1 µM,remaining binding,100%
COc1cc2ncnc(Nc3ccc(Oc4ccccc4)c(C)c3C)c2cc1OC,"enzyme activity, inhibitor",1 µM,inhibition,12%
O=C1Nc2ccc(Cl)cc2C1=Cc1cc(Cl)c(O)c(Cl)c1,cell-free assay,0.5 µM,remaining signal,87.3%
Cc1cnc(NC2CCOCC2)nc1-n1cnc(C(=O)NC(CN)c2cc(F)cc(Cl)c2)c1 (centres unmarked),"enzyme activity, inhibitor, radiometric",1 µM,remaining activity,107%
CCCCN(CCCC)C(=O)CN1C[C@H](c2cc(OC)c3c(c2)OCO3)[C@@H](C(=O)O)[C@@H]1CC(C)(C)CCC,"cell-free assay, competition with immobilised ligand",1 µM,remaining binding,100%
